Measured values: ChEMBL document CHEMBL1799944, “New 2-heterocyclyl-imidazo[2,1-i]purin-5-one derivatives as potent and selective human A3 adenosine receptor antagonists” (J Med Chem, 2011)

Columns and labels:
Adenosine receptor A3 [1] = biological target: T1, Adenosine receptor A3 (Homo sapiens, UniProt P0DMS8); assay: Inverse agonist activity at human recombinant A3 adenosine receptor expressed CHO cells by [35S]GTPgammaS binding assay; type: functional, cell-based
T1 sequence (P0DMS8 whole entry): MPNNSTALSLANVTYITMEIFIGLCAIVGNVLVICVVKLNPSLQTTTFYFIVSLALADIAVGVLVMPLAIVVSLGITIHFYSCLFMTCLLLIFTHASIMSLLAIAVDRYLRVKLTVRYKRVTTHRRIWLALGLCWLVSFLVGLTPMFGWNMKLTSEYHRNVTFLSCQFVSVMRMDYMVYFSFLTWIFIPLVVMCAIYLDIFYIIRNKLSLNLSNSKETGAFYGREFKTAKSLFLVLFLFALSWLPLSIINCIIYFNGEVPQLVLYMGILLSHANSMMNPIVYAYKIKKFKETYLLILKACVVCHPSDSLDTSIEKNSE

[2] = biological target: Adenosine receptors; A1 & A3 (Homo sapiens) (UniProt P30542+P0DMS8); assay: Ratio of Ki for human adenosine A1 receptor to Ki for human adenosine A3 receptor
Homo sapiens = species: Homo sapiens; assay: Ratio of Ki for human adenosine A2A receptor to Ki for human adenosine A3 receptor
[3] = biological target: T2, Adenosine receptor A2b (Homo sapiens) (UniProt P29275); assay: Antagonist activity human adenosine A2B receptor expressed in CHO cells assessed as inhibition of NECA-mediated [3H]cAMP accumulation at =<5000 nM after 150 mins by scintillation counter; type: functional, cell-based
T2 sequence (whole entry): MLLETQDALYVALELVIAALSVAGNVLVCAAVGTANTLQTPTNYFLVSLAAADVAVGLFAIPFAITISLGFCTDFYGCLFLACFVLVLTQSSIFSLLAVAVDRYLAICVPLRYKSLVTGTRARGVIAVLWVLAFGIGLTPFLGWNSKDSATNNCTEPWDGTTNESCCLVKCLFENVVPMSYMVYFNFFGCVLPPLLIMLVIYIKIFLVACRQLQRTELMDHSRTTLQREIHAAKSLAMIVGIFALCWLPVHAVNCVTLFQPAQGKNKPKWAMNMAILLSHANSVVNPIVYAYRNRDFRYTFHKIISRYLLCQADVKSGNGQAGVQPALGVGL
Outline: (§1)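 Intact CHO cells expressing hA2B (1 x 10^6 cells/assay), preincubated 10 min at 37 °C in saline buffer pH 7.4 with 2 IU/mL adenosine deaminase and Ro 20-1724. Antagonism of 100 nM NECA-stimulated cAMP rise. Stopped with cold 6% TCA, ether-extracted. cAMP measured by competition binding with [3H]cAMP and beef adrenal binding protein (4 °C, 150 min), charcoal separation, scintillation counting. IC50 by sigmoid nonlinear regression, mean ± SEM.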

Adenosine receptor A2b = biological target: T3, Adenosine receptor A2b (Homo sapiens, UniProt P29275); assay: Antagonist activity human adenosine A2B receptor expressed in CHO cells assessed as inhibition of NECA-mediated [3H]cAMP accumulation after 150 mins by scintillation counter; type: functional, cell-based; outline: as §1
T3 sequence (P29275 whole entry): T2 sequence (whole entry)

Adenosine receptor A3 [4] = biological target: T1, Adenosine receptor A3; assay: Displacement of [3H]MRE 3008F20 from human adenosine A3 receptor expressed in CHO cells after 120 mins by scintillation spectrometry; type: cell-based
Outline: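 Membranes from hA3 CHO cells (50 μg protein/assay) in 50 mM Tris HCl, 10 mM MgCl2, 1 mM EDTA pH 7.4, adenosine deaminase-treated. Incubated with 1 nM [3H]MRE 3008F20 and 6-8 ligand concentrations, 120 min at 4 °C. Nonspecific defined with 1 μM MRE 3008F20 (~25% of total). GF/B filtration, three ice-cold washes, scintillation counting. Ki via Cheng-Prusoff; geometric mean, 95% confidence limits, n = 3-6.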

Adenosine receptor A2a [5] = biological target: T4, Adenosine receptor A2a (Homo sapiens, UniProt P29274); assay: Displacement of [3H]ZM 241385 from human adenosine A2A receptor expressed in CHO cells at <=5000 nM after 60 mins by scintillation spectrometry; type: cell-based
T4 sequence (P29274 whole entry): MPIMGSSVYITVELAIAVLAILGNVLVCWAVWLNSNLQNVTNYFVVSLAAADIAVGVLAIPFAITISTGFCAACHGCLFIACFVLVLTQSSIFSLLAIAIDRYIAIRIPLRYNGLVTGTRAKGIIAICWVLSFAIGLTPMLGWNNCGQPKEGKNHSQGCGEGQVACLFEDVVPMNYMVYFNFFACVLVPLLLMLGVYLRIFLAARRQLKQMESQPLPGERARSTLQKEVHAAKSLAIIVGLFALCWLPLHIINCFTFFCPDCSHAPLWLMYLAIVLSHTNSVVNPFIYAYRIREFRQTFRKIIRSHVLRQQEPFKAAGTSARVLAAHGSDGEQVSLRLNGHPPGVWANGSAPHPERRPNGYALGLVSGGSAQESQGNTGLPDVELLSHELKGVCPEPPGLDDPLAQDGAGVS

Adenosine receptor A2a [6] = biological target: T4, Adenosine receptor A2a; assay: Displacement of [3H]ZM 241385 from human adenosine A2A receptor expressed in CHO cells after 60 mins by scintillation spectrometry; type: cell-based
[7] = biological target: T5, Adenosine receptor A1 (Homo sapiens) (UniProt P30542); assay: Displacement of [3H]DPCPX from human adenosine A1 receptor expressed in CHO cells at =<5000 nM after 120 mins by scintillation spectrometry; type: cell-based
T5 sequence (whole entry): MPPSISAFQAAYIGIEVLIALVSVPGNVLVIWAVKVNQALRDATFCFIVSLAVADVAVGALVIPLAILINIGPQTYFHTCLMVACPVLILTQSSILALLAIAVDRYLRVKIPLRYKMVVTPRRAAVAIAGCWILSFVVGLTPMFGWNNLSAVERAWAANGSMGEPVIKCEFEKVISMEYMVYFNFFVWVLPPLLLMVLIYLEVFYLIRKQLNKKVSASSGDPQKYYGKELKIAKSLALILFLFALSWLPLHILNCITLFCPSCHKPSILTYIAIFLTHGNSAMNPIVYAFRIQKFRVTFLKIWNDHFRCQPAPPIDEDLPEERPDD
Outline: (§2)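 hA1 CHO membranes (50 μg protein/assay) in 50 mM Tris HCl pH 7.4, pretreated with adenosine deaminase 2 UI/mL for 30 min at 37 °C. Incubated with 1 nM [3H]DPCPX plus 6-8 ligand concentrations for 120 min at 25 °C. Nonspecific binding defined with 1 μM DPCPX. Ki from IC50 by Cheng-Prusoff; geometric means with 95% confidence limits.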

Adenosine receptor A1 = biological target: T6, Adenosine receptor A1 (Homo sapiens, UniProt P30542); assay: Displacement of [3H]DPCPX from human adenosine A1 receptor expressed in CHO cells after 120 mins by scintillation spectrometry; type: cell-based; outline: as §2
T6 sequence (P30542 whole entry): T5 sequence (whole entry)

[8] = Solubility of compound in water; type: physicochemical
Adenosine receptor A3 [9] = biological target: T1, Adenosine receptor A3; assay: Antagonist activity human adenosine A3 receptor expressed in CHO cells assessed as blockade of Cl-IB-MECA-mediated inhibition of forskolin-stimulated [3H]cAMP accumulation after 150 mins by scintillation counter; type: functional, cell-based
Outline: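 hA3-expressing CHO cells (1 x 10^6 cells/assay), preincubated 10 min at 37 °C in saline buffer pH 7.4 with adenosine deaminase 2 IU/mL and Ro 20-1724. Antagonism of 100 nM Cl-IB-MECA inhibition of cAMP in presence of 1 μM forskolin. Stopped with cold TCA. cAMP by [3H]cAMP competition protein binding (4 °C, 150 min), scintillation counting. IC50 from sigmoid nonlinear regression, mean ± SEM.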

Structure (SMILES)	IC50 (Adenosine receptor A3 [1])	Ratio Ki [2]	Ratio Ki (Homo sapiens)	inhibition [3]	IC50 (Adenosine receptor A2b)	Ki (Adenosine receptor A3 [4])	inhibition (Adenosine receptor A2a [5])	Ki (Adenosine receptor A2a [6])	inhibition [7]	Ki (Adenosine receptor A1)	solubility [8]	IC50 (Adenosine receptor A3 [9])
CC[C@@H]1CN2C(=O)N(C)c3nc(-c4cc(Cl)cc(Cl)c4Cl)[nH]c3C2=N1	4 nM											
Cc1cc(-c2nc3c([nH]2)C2=NC(C)CN2C(=O)N3Cc2ccccc2)nn1C (configuration not stated)		> 400	330	24%	> 5000 nM	12.2 nM	9%	> 5000 nM	22%	> 5000 nM		
CCCN1C(=O)N2C[C@@H](CC)N=C2c2[nH]c(C34CCC(O)(CC3)CC4)nc21											> 100 mg/mL	
C=CCN1C(=O)N2CC(C)N=C2c2[nH]c(-c3cc(OC)nn3C)nc21 (racemic)		2100	2100	13%	> 5000 nM	2.36 nM	1%	> 5000 nM	30%	> 5000 nM		14.5 nM
C=CCN1C(=O)N2CC(CC)N=C2c2[nH]c(-c3cc(C)n(C)n3)nc21 (racemic)			330	16%	> 5000 nM	12.5 nM	1%	> 5000 nM	20%	> 5000 nM		
CCC1CN2C(=O)N(Cc3ccccc3)c3nc(-c4cc(C)n(C)n4)[nH]c3C2=N1 (racemic)			330	27%	> 5000 nM	15 nM	13%	> 5000 nM	28%	> 5000 nM		
COc1cc(-c2nc3c([nH]2)C2=NC(C)CN2C(=O)N3Cc2ccccc2)on1 (racemic)		1800	> 1800	11%	> 5000 nM	2.68 nM	5%	> 5000 nM	35%	> 5000 nM		20.4 nM
